The source of these data is ChEMBL document CHEMBL1133137, “Synthesis and biological effects of a new series of 2-amino-3-benzoylthiophenes as allosteric enhancers of A1-adenosine receptor” (Bioorg Med Chem Lett, 2000).

A value given as a limit tells only on which side of the number the result lay.

For one assay, the target named is T1, Adenosine receptor A1 (Homo sapiens) (UniProt P30542).
T1 sequence (whole entry): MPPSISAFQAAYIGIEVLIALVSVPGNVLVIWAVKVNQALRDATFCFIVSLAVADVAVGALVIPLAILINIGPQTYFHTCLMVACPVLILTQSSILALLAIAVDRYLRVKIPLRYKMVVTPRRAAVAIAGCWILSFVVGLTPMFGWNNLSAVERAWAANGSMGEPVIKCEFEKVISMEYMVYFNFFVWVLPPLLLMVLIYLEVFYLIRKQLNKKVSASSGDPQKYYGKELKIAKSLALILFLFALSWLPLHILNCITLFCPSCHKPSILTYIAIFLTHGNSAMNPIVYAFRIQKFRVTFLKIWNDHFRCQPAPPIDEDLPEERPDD
Description: Percentage of response to 10 uM of PD-81723 on CHO cells expressing the cloned human A1-adenosine receptor at 0.1 uM concentration. The assay is classed as functional, cell-based. In a few lines: (§1)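 CHO cells stably expressing recombinant human A1 receptors (~8000 fmol/mg protein), thawed from low-passage frozen stocks, grown to confluence over 48–72 h in Ham's F-12 with 10% FBS and G-418. Test compound incubated 6 min at 36 °C with 0.05–0.1 nM CPA. Reaction stopped with HCl (final 50 mM). cAMP in acid extracts measured by radioimmunoassay. Reduction normalized to the response to 10 μM PD 81,723.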
Turning to `Nc1sc2c(c1C(=O)c1ccc(Cl)cc1)CCCCCC2`, the Response amounted to 24%.
Same read-out and setting: the same measure for `Nc1sc2c(c1C(=O)c1ccc(Cl)cc1)CCCC2`: 57%.
On the same count and under the same terms, the value for `Nc1sc2c(c1C(=O)c1ccc(Cl)cc1)CCCCC2` was 25%.
The same measure, in the same setting: the same measure for `Nc1sc2c(c1C(=O)c1ccc(Br)cc1)CCCC2`: 50%.
`Nc1sc2c(c1C(=O)c1ccc(F)cc1)CCCCC2` gave a Response of 26%.
The same measure, in the same setting: the value for `Nc1sc2c(c1C(=O)c1ccc(-c3ccccc3)cc1)CCCC2` was 14%.
`Nc1sc2c(c1C(=O)c1ccccc1)CCCC2` came in with a Response of 16%.
The same measure, in the same setting: the value for `Cc1sc(N)c(C(=O)c2cccc(C(F)(F)F)c2)c1C` was 13%.
`Nc1sc2c(c1C(=O)c1ccc(Br)cc1)CCC2` displayed a Response of 31%.
On the same count and under the same terms, the value for `Nc1sc2c(c1C(=O)c1cccc(C(F)(F)F)c1)CCN(Cc1ccccc1)C2` was 18%.
Turning to `Nc1sccc1C(=O)c1ccc(Cl)cc1`, the Response stood at 7%.
The same measure, in the same setting: the same measure for `Nc1sc2c(c1C(=O)c1ccc(Cl)cc1)CCN(CCCc1ccccc1)C2`: 8%; for `Cc1sc(N)c(C(=O)c2ccc(Cl)cc2)c1C`: 30%.
Same read-out and setting: the same measure for `Nc1sccc1C(=O)c1ccccc1`: 51%; for `Nc1sc2c(c1C(=O)c1ccc(Cl)cc1)CCNC2`: 15%; for `Nc1sc2c(c1C(=O)c1ccccc1)CCC2`: 35%.

Another assay concerns the target T1, Adenosine receptor A1 (Homo sapiens). In words: Percentage of response to 10 uM of PD-81723 on CHO cells expressing the cloned human A1-adenosine receptor at 0.1 uM. In kind it is functional, cell-based. The method in brief:
as §1
`Nc1sc2c(c1C(=O)c1cccc(C(F)(F)F)c1)CCN(CCCc1ccccc1)C2` showed a Response of less than 5%.
Still for that read-out and setting: the value for `Nc1sc2c(c1C(=O)c1ccc(F)cc1)CCC2` was less than 5%; that for `COc1ccc(C(=O)c2c(N)sc3c2CCCCC3)cc1` was less than 5%; that for `Nc1sc2c(c1C(=O)c1ccccc1)CCNC2` was less than 5%.
`COc1ccc(C(=O)c2c(N)sc3c2CCC3)cc1` registered a Response of less than 5%.
Consider `Nc1sc2c(c1C(=O)c1ccc(F)cc1)CCCC2`, for which the Response was less than 5%.
Molecule `COc1ccc(C(=O)c2c(N)sc3c2CCCC3)cc1` gave a Response of less than 5%.

The target is the same in the next assay. Description: Percentage of response to 10 uM of PD-81723 on CHO cells expressing the cloned human A1-adenosine receptor at 1 uM concentration. The assay is classed as functional, cell-based. In a few lines: as §1
Consider `Nc1sc2c(c1C(=O)c1ccc(Cl)cc1)CCCCCC2`, for which the Response is 39%.
Still for that read-out and setting: the same measure for `Nc1sc2c(c1C(=O)c1ccc(Cl)cc1)CCCC2`: 58%.
`Nc1sc2c(c1C(=O)c1ccc(Cl)cc1)CCCCC2` came in with a Response of 42%.
Same read-out and setting: the same measure for `Nc1sc2c(c1C(=O)c1ccc(Br)cc1)CCCC2`: 67%; for `Nc1sc2c(c1C(=O)c1cccc(C(F)(F)F)c1)CCN(CCCc1ccccc1)C2`: 7%.
The same measure, in the same setting: the value for `Nc1sc2c(c1C(=O)c1ccc(F)cc1)CCCCC2` was 36%.
On the same count and under the same terms, the same measure for `Nc1sc2c(c1C(=O)c1ccc(-c3ccccc3)cc1)CCCC2`: 79%; for `Nc1sc2c(c1C(=O)c1ccccc1)CCCC2`: 48%; for `Nc1sc2c(c1C(=O)c1ccc(F)cc1)CCC2`: 43%.
Turning to `COc1ccc(C(=O)c2c(N)sc3c2CCCCC3)cc1`, the Response stood at 54%.
In turn, `Cc1sc(N)c(C(=O)c2cccc(C(F)(F)F)c2)c1C` registered a Response of 40%.
On the same count and under the same terms, the same measure for `Nc1sc2c(c1C(=O)c1ccccc1)CCNC2`: 9%.
On the same count and under the same terms, the value for `Nc1sc2c(c1C(=O)c1ccc(Br)cc1)CCC2` was 53%.
The same measure, in the same setting: the value for `Nc1sc2c(c1C(=O)c1cccc(C(F)(F)F)c1)CCN(Cc1ccccc1)C2` was 41%; that for `COc1ccc(C(=O)c2c(N)sc3c2CCC3)cc1` was 43%.
`Nc1sccc1C(=O)c1ccc(Cl)cc1` returned a Response of 8%.
In turn, `Nc1sc2c(c1C(=O)c1ccc(Cl)cc1)CCN(CCCc1ccccc1)C2` returned a Response of 15%.
The same measure, in the same setting: the same measure for `Cc1sc(N)c(C(=O)c2ccc(Cl)cc2)c1C`: 52%.
The same measure, in the same setting: the same measure for `Nc1sc2c(c1C(=O)c1ccc(F)cc1)CCCC2`: 43%.
`COc1ccc(C(=O)c2c(N)sc3c2CCCC3)cc1` showed a Response of 44%.
Same read-out and setting: the value for `Nc1sccc1C(=O)c1ccccc1` was 26%.
Still for that read-out and setting: the value for `Nc1sc2c(c1C(=O)c1ccc(Cl)cc1)CCNC2` was 12%; that for `Nc1sc2c(c1C(=O)c1ccccc1)CCC2` was 29%.

A further assay shares this target. In words: Percentage of response to 10 uM of PD-81723 on CHO cells expressing the cloned human A1-adenosine receptor at 10 uM concentration. The assay is classed as functional, cell-based. The method in brief:
as §1
`Nc1sc2c(c1C(=O)c1ccc(Cl)cc1)CCCCCC2` yielded a Response of 68%.
Same read-out and setting: the same measure for `Nc1sc2c(c1C(=O)c1ccc(Cl)cc1)CCCC2`: 86%; for `Nc1sc2c(c1C(=O)c1ccc(Cl)cc1)CCCCC2`: 72%.
Still for that read-out and setting: the same measure for `Nc1sc2c(c1C(=O)c1ccc(Br)cc1)CCCC2`: 67%; for `Nc1sc2c(c1C(=O)c1cccc(C(F)(F)F)c1)CCN(CCCc1ccccc1)C2`: 22%; for `Nc1sc2c(c1C(=O)c1ccc(F)cc1)CCCCC2`: 61%.
The same measure, in the same setting: the same measure for `Nc1sc2c(c1C(=O)c1ccc(-c3ccccc3)cc1)CCCC2`: 68%; for `Nc1sc2c(c1C(=O)c1ccccc1)CCCC2`: 77%; for `Nc1sc2c(c1C(=O)c1ccc(F)cc1)CCC2`: 65%.
For the molecule `COc1ccc(C(=O)c2c(N)sc3c2CCCCC3)cc1`, the Response turned out to be 36%.
Same read-out and setting: the same measure for `Cc1sc(N)c(C(=O)c2cccc(C(F)(F)F)c2)c1C`: 100%.
Still for that read-out and setting: the value for `Nc1sc2c(c1C(=O)c1ccccc1)CCNC2` was 12%.
Still for that read-out and setting: the same measure for `Nc1sc2c(c1C(=O)c1ccc(Br)cc1)CCC2`: 72%; for `Nc1sc2c(c1C(=O)c1cccc(C(F)(F)F)c1)CCN(Cc1ccccc1)C2`: 85%.
For the molecule `COc1ccc(C(=O)c2c(N)sc3c2CCC3)cc1`, the Response is 42%.
For the molecule `Nc1sccc1C(=O)c1ccc(Cl)cc1`, the Response worked out at 25%.
The same measure, in the same setting: the same measure for `Nc1sc2c(c1C(=O)c1ccc(Cl)cc1)CCN(CCCc1ccccc1)C2`: 31%; for `Cc1sc(N)c(C(=O)c2ccc(Cl)cc2)c1C`: 92%; for `Nc1sc2c(c1C(=O)c1ccc(F)cc1)CCCC2`: 83%.
Still for that read-out and setting: the value for `COc1ccc(C(=O)c2c(N)sc3c2CCCC3)cc1` was 71%.
On the same count and under the same terms, the same measure for `Nc1sccc1C(=O)c1ccccc1`: 28%; for `Nc1sc2c(c1C(=O)c1ccc(Cl)cc1)CCNC2`: 9%.
`Nc1sc2c(c1C(=O)c1ccccc1)CCC2` yielded a Response of 82%.
